Legend:
Rattus norvegicus [1] = species on record: Rattus norvegicus; assay: Tested for inhibition of ferrous salt/ascorbate induced lipidic peroxidation of membrane lipid of rat hepatocytes; type: functional; conditions: Hepatocyte
Summary of the method: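 Rat liver microsomes (male Wistar, 200-250 g) were prepared by differential centrifugation and used at 2 mg prot/mL. Incubation was at 37°C, pH 7.4, Tris-HCl/KCl, with 100 μM ascorbate and compounds in DMSO (≤5%). TBARS were read at 543 nm against an MDA standard, using the 30-min plateau. IC50 came from % inhibition vs control by non-linear regression.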

Rattus norvegicus [2] = species on record: Rattus norvegicus; assay: Vasodilating activity in rat aorta strip in absence of 1H-[1,2,4]oxadiazolo[4,3-a]quinoxalin-1-one (ODQ); type: functional, organism-based
Summary of the method: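 Rat aortic strips were precontracted with 1 μM L-phenylephrine and relaxation was measured. The method follows an earlier published procedure with minor changes.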

Rattus norvegicus [3] = species on record: Rattus norvegicus; assay: Vasodilating activity in rat aorta strip in presence of 1H-[1,2,4]oxadiazolo[4,3-a]quinoxalin-1-one (ODQ); type: functional, organism-based
Summary of the method: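 Rat aortic strips were precontracted with 1 μM L-phenylephrine. ODQ 1 μM was added to the bath at least 5 min before contraction, in a separate series of experiments, and relaxation was then measured.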

`CC(C)(C)c1cc(CCCOc2no[n+]([O-])c2S(=O)(=O)c2ccccc2)cc(C(C)(C)C)c1O` gave an IC50 (Rattus norvegicus [1]) of 2000 nM, an EC50 (Rattus norvegicus [2]) of 110 nM and an EC50 (Rattus norvegicus [3]) of 4800 nM.
`CC(C)(C)c1cc(CCCO[N+](=O)[O-])cc(C(C)(C)C)c1O` showed an IC50 (Rattus norvegicus [1]) of 2000 nM and an EC50 (Rattus norvegicus [2]) of 40000 nM.
For `Cc1c(C)c2c(c(C)c1O)CCC(C)(COCCCO[N+](=O)[O-])O2` (stereo unspecified), the IC50 (Rattus norvegicus [1]) was 150 nM and the EC50 (Rattus norvegicus [2]) was 1200 nM.
Work on `O=[N+]([O-])OCCCc1ccc(O)cc1` yielded an IC50 (Rattus norvegicus [1]) of 143000 nM and an EC50 (Rattus norvegicus [2]) of 1000 nM.
In the case of `O=S(=O)(c1ccccc1)c1c(OCCCc2ccc(O)cc2)no[n+]1[O-]`, the IC50 (Rattus norvegicus [1]) is reported as 47000 nM, the EC50 (Rattus norvegicus [2]) is reported as 10 nM and the EC50 (Rattus norvegicus [3]) is reported as 360 nM.
`Cc1c(C)c2c(c(C)c1O)CCC(C)(COc1no[n+]([O-])c1S(=O)(=O)c1ccccc1)O2` (stereo unspecified) was tested, and the IC50 (Rattus norvegicus [1]) was 490 nM, the EC50 (Rattus norvegicus [2]) was 40 nM and the EC50 (Rattus norvegicus [3]) was 670 nM.
Work on `CCOc1no[n+]([O-])c1S(=O)(=O)c1ccccc1` yielded an IC50 (Rattus norvegicus [1]) of 110000 nM, an EC50 (Rattus norvegicus [2]) of 10 nM and an EC50 (Rattus norvegicus [3]) of 1200 nM.
In the case of `Cc1c(C)c2c(c(C)c1O)CCC(C)(C)O2` [APC-100], the IC50 (Rattus norvegicus [1]) is reported as 170 nM.
For `Cc1cc(C(C)(C)C)c(O)c(C(C)(C)C)c1` [BUTYLATED HYDROXYTOLUENE], the IC50 (Rattus norvegicus [1]) was 1700 nM.
`Cc1ccc(O)cc1` [p-CRESOL] was tested, and the IC50 (Rattus norvegicus [1]) was 290000 nM.
